Experimental data published in ChEMBL document CHEMBL3286150, “Discovery of PF-5190457, a Potent, Selective, and Orally Bioavailable Ghrelin Receptor Inverse Agonist Clinical Candidate” (ACS Med Chem Lett, 2014).
Activity calls are given as the source filed them. The calls are words filed in the database; no cut-off is given here.

Key:
[1] = Apparent permeability of the compound in MDCK2 cells; type: ADME, cell-based, Canis lupus familiaris, MDCK-II; details: dog, mdck
How it was run: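 Passive permeability (Papp, 10–6 cm/s) measured in low-efflux MDCKII cells.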

[2] = Apparent intrinsic clearance in human liver microsomes; type: ADME; details: read-out: CLH
How it was run: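 Apparent intrinsic clearance in human liver microsomes, expressed as mL/min/kg. Values are uncorrected for fraction unbound.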

[3] = target: T1, Muscarinic acetylcholine receptor M2 (Homo sapiens) (UniProt P08172); experiment: Antagonist activity at muscarinic M2 receptor (unknown origin) expressed in CHO-K1 CHRM2 beta-arrestin cells assessed as inhibition of oxotremorine S-induced effect after 90 mins; type: cell-based
T1 sequence (whole entry): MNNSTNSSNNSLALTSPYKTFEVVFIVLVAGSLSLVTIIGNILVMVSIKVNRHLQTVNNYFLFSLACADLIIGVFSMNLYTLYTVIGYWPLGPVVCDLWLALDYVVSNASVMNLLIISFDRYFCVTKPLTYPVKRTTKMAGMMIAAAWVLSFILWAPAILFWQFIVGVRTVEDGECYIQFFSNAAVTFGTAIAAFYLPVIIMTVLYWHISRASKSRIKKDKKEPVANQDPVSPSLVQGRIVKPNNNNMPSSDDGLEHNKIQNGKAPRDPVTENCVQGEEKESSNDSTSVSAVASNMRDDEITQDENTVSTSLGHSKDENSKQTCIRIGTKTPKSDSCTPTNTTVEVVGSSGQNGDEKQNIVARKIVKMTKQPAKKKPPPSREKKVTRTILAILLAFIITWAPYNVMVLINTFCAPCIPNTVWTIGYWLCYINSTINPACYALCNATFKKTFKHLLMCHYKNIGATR
How it was run: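 Antagonist mode in a β-arrestin PathHunter format. Kb was determined in the presence of an EC80 concentration of the agonist oxotremorine.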

MDCK = experiment: Efflux ratio of permeability from basolateral to apical over apical to basolateral side in MDCK cells expressing human MDR1; details: dog
[4] = target: T2, 5-hydroxytryptamine receptor 2B (Homo sapiens, UniProt P41595); experiment: Agonist activity at 5HT2B receptor (unknown origin)
T2 sequence (P41595 whole entry): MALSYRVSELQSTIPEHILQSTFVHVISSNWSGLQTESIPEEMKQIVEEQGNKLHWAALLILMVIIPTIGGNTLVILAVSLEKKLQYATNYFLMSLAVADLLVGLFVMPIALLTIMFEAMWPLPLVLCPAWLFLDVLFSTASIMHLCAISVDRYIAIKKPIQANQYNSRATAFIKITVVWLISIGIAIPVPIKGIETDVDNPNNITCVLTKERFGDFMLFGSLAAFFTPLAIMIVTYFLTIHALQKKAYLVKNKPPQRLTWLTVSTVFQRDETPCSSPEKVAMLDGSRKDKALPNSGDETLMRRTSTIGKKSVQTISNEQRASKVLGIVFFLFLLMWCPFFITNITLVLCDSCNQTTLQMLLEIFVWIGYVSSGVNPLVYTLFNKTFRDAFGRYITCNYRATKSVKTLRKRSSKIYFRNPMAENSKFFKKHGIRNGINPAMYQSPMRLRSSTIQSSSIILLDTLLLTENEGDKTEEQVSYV

[5] = target: T2, 5-hydroxytryptamine receptor 2B; experiment: Antagonist activity at 5HT2B receptor (unknown origin)
[6] = target: T2, 5-hydroxytryptamine receptor 2B; experiment: Inhibition of 5HT2B receptor (unknown origin)
Homo sapiens = species: Homo sapiens; experiment: Selectivity ratio of pKb for muscarinic M2 receptor (unknown origin) expressed in CHO-K1 CHRM2 beta-arrestin cells to Ki for human ghrelin receptor expressed; type: cell-based
How it was run: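 Ratio of the M2 Kb (β-arrestin PathHunter antagonist format, EC80 oxotremorine) over the human ghrelin receptor functional Ki (GTP-γ-S assay).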

[7] = target: Voltage-gated inwardly rectifying potassium channel KCNH2 (Homo sapiens, UniProt Q12809); experiment: Inhibition of human ERG
Voltage-gated inwardly rectifying potassium channel KCNH2, sequence (Q12809 whole entry): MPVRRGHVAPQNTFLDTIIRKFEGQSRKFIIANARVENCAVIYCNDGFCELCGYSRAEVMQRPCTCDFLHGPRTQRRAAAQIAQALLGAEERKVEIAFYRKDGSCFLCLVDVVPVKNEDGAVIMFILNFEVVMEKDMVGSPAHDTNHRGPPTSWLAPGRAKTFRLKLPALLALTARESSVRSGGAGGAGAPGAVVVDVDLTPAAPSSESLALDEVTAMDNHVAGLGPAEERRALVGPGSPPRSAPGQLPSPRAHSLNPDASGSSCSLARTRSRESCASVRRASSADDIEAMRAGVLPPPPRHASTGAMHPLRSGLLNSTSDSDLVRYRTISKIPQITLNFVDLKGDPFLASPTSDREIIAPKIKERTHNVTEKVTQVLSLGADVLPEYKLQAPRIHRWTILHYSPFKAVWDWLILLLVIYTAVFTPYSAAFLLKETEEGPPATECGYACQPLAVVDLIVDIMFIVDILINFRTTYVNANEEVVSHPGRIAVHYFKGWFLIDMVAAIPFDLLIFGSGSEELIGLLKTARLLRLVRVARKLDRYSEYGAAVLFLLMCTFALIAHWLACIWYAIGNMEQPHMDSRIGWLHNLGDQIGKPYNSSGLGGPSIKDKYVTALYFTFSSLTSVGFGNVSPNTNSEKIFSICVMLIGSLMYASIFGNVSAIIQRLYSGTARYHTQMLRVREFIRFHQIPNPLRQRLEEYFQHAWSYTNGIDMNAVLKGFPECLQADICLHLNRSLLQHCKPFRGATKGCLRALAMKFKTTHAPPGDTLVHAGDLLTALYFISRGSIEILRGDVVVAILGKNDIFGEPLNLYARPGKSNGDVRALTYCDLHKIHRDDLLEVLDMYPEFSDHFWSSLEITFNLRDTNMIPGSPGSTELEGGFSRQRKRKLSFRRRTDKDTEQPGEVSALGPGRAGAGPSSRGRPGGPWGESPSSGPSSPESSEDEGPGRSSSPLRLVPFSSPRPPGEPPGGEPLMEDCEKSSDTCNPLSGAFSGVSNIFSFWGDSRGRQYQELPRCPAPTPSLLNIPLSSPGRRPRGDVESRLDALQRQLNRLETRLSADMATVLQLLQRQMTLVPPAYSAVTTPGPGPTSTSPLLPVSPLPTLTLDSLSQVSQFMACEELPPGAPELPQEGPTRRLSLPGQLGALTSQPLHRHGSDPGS

[8] = target: T3, Growth hormone secretagogue receptor type 1 (Homo sapiens, UniProt Q92847); experiment: Displacement of [125I]ghrelin from human ghrelin receptor expressed in HEK293 cells after 8 hrs by scintillation proximity assay; type: cell-based
T3 sequence (Q92847 whole entry): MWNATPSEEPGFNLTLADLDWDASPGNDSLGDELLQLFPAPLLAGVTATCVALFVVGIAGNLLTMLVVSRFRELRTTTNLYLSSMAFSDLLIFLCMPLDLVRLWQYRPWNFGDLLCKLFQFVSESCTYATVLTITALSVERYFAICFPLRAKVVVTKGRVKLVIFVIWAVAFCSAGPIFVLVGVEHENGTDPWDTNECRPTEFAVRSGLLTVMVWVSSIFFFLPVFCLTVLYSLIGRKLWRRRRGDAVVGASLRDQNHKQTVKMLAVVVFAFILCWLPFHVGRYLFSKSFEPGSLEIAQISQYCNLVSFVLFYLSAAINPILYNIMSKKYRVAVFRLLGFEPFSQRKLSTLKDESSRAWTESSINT
How it was run: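 Human ghrelin receptor binding measured by scintillation proximity assay. Values are geometric means of at least 3 measurements, unless noted otherwise.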

[9] = target: T3, Growth hormone secretagogue receptor type 1; experiment: Inverse agonist activity at human ghrelin receptor expressed in HEK293 cells assessed as inhibition of ghrelin-induced europium-labeled GTP-gamma-S binding by DELFIA; type: cell-based
How it was run: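 GTP-γ-S functional assay run in agonist/antagonist/inverse-agonist mode. Minimum percent effect is reported, with negative values denoting inverse agonism. Values are geometric means ± standard error of ≥3 measurements unless noted.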

[10] = Oral absorption in portal vein cannulated rat at 10 mg/kg, po; type: ADME, organism-based; design: dose 10 mg/kg, route oral; details: in vivo
[11] = target: D(2) dopamine receptor (Homo sapiens) (UniProt P14416); experiment: Activity at dopamine D2S receptor (unknown origin) at 10 uM
D(2) dopamine receptor (Homo sapiens), sequence (P14416 whole entry): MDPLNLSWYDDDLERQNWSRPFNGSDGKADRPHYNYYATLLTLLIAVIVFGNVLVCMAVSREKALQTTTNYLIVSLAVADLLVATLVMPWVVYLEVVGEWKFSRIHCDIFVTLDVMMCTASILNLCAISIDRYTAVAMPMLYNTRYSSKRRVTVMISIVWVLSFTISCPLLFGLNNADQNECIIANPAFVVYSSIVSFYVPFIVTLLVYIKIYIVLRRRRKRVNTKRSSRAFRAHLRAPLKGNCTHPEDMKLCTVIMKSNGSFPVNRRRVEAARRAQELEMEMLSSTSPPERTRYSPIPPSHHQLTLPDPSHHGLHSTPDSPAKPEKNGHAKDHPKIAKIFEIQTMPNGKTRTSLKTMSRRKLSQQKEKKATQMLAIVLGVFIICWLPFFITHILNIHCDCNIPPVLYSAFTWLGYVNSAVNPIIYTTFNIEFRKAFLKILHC

[12] = target: T4, Alpha-2A adrenergic receptor (Homo sapiens) (UniProt P08913); experiment: Activity at adrenergic alpha2A receptor (unknown origin) at 10 uM
T4 sequence (whole entry): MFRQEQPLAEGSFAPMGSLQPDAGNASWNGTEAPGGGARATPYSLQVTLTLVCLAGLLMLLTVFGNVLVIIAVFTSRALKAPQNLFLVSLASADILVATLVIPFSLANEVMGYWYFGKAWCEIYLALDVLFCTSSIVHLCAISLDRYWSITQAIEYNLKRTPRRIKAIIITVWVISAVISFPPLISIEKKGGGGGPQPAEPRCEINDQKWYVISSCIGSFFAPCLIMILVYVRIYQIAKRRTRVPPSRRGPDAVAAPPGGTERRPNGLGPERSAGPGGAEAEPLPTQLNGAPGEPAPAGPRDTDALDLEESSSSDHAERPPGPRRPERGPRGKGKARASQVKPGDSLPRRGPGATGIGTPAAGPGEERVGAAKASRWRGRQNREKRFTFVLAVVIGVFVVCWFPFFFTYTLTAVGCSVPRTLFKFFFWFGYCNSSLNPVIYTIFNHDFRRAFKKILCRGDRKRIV

[13] = target: T5, Alpha-2C adrenergic receptor (Homo sapiens) (UniProt P18825); experiment: Activity at adrenergic alpha2C receptor (unknown origin) at 10 uM
T5 sequence (whole entry): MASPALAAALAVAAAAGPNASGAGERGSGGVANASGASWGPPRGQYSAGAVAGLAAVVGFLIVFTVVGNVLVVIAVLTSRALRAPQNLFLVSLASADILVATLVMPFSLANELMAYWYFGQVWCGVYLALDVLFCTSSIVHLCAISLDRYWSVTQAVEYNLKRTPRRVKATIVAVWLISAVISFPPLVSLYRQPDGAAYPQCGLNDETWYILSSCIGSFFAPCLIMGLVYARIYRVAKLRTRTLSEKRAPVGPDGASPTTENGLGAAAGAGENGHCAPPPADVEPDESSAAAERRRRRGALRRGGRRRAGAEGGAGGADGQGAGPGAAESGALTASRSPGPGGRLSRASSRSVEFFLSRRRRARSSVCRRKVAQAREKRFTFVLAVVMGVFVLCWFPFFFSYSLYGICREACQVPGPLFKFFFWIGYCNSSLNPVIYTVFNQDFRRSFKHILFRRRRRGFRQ

[14] = target: T6, D(4) dopamine receptor (Homo sapiens) (UniProt P21917); experiment: Activity at dopamine D4 receptor (unknown origin) at 10 uM
T6 sequence (whole entry): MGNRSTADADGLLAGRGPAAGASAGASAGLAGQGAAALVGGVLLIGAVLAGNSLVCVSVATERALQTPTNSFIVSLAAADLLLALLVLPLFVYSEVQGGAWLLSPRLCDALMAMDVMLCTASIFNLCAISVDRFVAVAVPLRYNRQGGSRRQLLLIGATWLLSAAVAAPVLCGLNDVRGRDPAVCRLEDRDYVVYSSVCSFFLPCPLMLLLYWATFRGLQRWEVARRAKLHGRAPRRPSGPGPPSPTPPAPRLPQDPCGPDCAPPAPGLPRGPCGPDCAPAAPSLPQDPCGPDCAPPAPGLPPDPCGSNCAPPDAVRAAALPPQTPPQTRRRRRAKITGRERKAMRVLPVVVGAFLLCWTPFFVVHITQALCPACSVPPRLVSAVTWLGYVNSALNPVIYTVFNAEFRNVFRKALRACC

[15] = target: Histamine H1 receptor (Homo sapiens) (UniProt P35367); experiment: Activity at histamine H1 receptor (unknown origin) at 10 uM
Histamine H1 receptor (Homo sapiens), sequence (P35367 whole entry): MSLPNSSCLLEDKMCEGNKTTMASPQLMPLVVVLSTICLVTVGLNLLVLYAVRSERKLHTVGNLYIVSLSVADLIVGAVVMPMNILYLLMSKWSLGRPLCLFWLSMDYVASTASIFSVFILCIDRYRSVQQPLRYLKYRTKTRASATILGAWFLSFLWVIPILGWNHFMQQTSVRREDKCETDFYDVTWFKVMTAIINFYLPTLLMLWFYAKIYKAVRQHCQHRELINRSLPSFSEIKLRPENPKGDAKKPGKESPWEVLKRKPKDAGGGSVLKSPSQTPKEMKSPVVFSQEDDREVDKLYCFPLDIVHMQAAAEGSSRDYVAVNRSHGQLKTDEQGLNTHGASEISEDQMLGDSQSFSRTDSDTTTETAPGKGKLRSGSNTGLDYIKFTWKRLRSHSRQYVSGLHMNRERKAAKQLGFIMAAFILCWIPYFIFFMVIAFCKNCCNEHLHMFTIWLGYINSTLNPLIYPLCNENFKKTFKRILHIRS

[16] = target: D(3) dopamine receptor (Homo sapiens) (UniProt P35462); experiment: Activity at dopamine D3 receptor (unknown origin) at 10 uM
D(3) dopamine receptor (Homo sapiens), sequence (P35462 whole entry): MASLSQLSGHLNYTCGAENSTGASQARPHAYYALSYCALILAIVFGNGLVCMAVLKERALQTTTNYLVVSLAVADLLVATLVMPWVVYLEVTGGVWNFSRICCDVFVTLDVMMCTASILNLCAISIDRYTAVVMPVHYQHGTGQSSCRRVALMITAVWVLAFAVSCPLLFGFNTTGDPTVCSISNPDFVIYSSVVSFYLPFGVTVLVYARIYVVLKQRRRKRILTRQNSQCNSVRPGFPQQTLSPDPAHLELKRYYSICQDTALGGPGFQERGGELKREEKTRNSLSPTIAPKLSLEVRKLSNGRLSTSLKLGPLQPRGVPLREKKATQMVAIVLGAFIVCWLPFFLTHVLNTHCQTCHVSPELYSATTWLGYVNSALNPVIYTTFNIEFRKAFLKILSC

| SMILES | Papp [1] | CLint scaled [2] | pKb [3] | Ratio (MDCK) | Ratio (Homo sapiens) | Ki [9] | other results |
| --- | --- | --- | --- | --- | --- | --- | --- |
| COc1ccc(CC(=O)N2CCC3(CC2)CN([C@@H]2CCc4cc(-c5ccncn5)ccc42)C3)nc1 | 15 ×10⁻⁶ cm/s | 82 mL/min/kg | 6.08 | 5.4 | – | – | – |
| Cc1cc(-c2ccc3c(c2)CC[C@H]3N2CC3(CCN(C(=O)Cc4cn5cc(C)sc5n4)CC3)C2)ncn1 [PF-5190457] | 5 ×10⁻⁶ cm/s | 21 mL/min/kg | 5.71 | 7.2 | 266 | 6.61 nM | Activity [4]: inactive; inhibition [5]: inactive; IC50 [6]: 3.7 µM; IC50 [7]: 6.9 µM; Ki [8]: 6.61 nM; Fa [10]: 100% |
| Cc1cn2cc(CC(=O)N3CCC4(CC3)CN([C@@H]3CCc5cc(-c6ccc(C(N)=O)nc6)ccc53)C4)nc2s1 | – | – | 6.48 | > 18.2 | – | – | – |
| COc1ccc(CC(=O)N2CCC3(CC2)CN([C@@H]2CCc4cc(-c5cc(C)ncn5)ccc42)C3)nc1 | – | – | 5.66 | – | – | – | – |
| COc1ccc(CC(=O)N2CCC3(CC2)CN([C@@H]2CCc4cc(-c5ncccn5)ccc42)C3)nc1 | – | – | 6.18 | – | – | 25.1 nM | – |
| Cc1cn2cc(CC(=O)N3CCC4(CC3)CN([C@@H]3CCc5cc(-c6ncccn6)ccc53)C4)nc2s1 | 11 ×10⁻⁶ cm/s | 18 mL/min/kg | 6.41 | 5.4 | 47 | 6.61 nM | Ki [8]: 4.57 nM |
| COc1ccc(CC(=O)N2CCC3(CC2)CN([C@@H]2CCc4cc(-c5nccc(C)n5)ccc42)C3)nc1 | 10 ×10⁻⁶ cm/s | 17 mL/min/kg | 6.09 | 3.7 | 20 | 50.1 nM | – |
| COc1ccc(CC(=O)N2CCC3(CC2)CN([C@@H]2CCc4cc(-c5ncccn5)ccc42)C3)cc1 | – | – | 5.94 | – | – | – | Activity [11]: Active; Activity [12]: Active; Activity [13]: Active; Activity [14]: Active; Activity [15]: Active; Activity [16]: Active |
| COc1ccc(CC(=O)N2CCC3(CC2)CN([C@@H]2CCc4cc(-c5ncc(C)cn5)ccc42)C3)nc1 | – | – | 5.86 | – | – | 85.1 nM | – |
